Bioassay records deposited in PubChem by several laboratories.
CAL PDZ FP-1: inhibitors of human CAL PDZ peptide binding; Q9HD26; purified CAL PDZ, TMR-peptide fluorescence polarization, 1 h; inhibition, % at 20 µM; 330,000 tested, 0.02% active; AID 504414;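 active means highest replicate inhibition of at least 40%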
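material = purified tagged CAL PDZ domain construct (CerCALP) | buffer or medium = sodium phosphate/NaCl buffer pH 7.4 with TCEP, IgG, Thesit | reagent = TMR-labelled reporter peptide T*-PRC34 bound in PDZ groove | incubation = 1 h room-temperature incubation prior to read | measured by = fluorescence polarization (mP) | evaluation = percent inhibition from loss of millipolarization | control set = unlabelled peptide and DMSO controls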
PKA-R1A activ: activates the PKA-R1A holoenzyme complex. 340,000 tested, 0.083% active. AID 504707. P00514+P68181. PKA-R1A dissociation, Cy5-IP20 fluorescence polarization; scaled: DMSO 0%, 113 µM cGMP 100%. activation, % at 11.4 µM;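 active means percent activation above the mean of all tested compounds plus 3 SD, cut at about 19% in these data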;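 further: higher means more PKAc released from R1A so a rise in polarization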
NTR1 agonist: activates human neurotensin receptor 1; P30989; NTR1-U2OS beta-arrestin-GFP spot imaging, agonist mode; activation, % at 20 µM; 330,000 tested, 0.17% active; AID 493036;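 active means activation at or above 40% of the spot to cytoplasm intensity ratio, with at least 20 cells analyzed; inconclusive means wells under 20 cells, flagged as cytotoxic or low count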
dFosB activator: enhances mouse delta FosB homodimer DNA binding; purified delta FosB, TAMRA-CDK5 oligo fluorescence polarization; percent of positive-control signal above neutral wells; activation, % at 25 µM; 340,000 tested, 0.99% active; AID 493131;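 active means mean activation above about 17%, with every replicate also reaching it, limit read from the data, passing the limit was not always enough; inconclusive means only one of the two conditions met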
Target sequence (P13346 whole entry, looked up): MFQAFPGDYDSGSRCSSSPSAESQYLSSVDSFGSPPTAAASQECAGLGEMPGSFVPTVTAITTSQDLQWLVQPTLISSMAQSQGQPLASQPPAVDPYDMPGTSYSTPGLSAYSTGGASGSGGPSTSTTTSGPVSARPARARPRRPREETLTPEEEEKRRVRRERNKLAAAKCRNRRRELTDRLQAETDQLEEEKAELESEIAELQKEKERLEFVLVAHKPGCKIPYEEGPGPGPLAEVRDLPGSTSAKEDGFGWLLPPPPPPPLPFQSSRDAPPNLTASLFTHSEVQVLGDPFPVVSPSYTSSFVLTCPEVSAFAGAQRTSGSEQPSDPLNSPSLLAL
CAL PDZ FP-2: CAL PDZ (human) peptide binding inhibition. Q9HD26. purified CAL PDZ, TMR-peptide fluorescence polarization, 1 h. inhibition, % at 24.9 µM. 300,000 tested, 0.92% active;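 active means mean inhibition of at least 30% with at least half of replicates also reaching 30%; inconclusive means no clear call, values can overlap the other calls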
PKA-R2B activ: activates the human PKA-R2B holoenzyme complex. PKA-R2B holoenzyme dissociation, Cy5-IP20 fluorescence polarization; R2B truncated from residue 108, S112A mutant; 0% DMSO only, 100% 113 µM cGMP. activation, % at 11.4 µM. 340,000 tested, 0.079% active;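 active means activation above a cutoff set at the mean over all compounds plus 3 SD, cut at about 18% in these data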;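 further: higher means more holoenzyme dissociation and a rise in polarization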
Each line names hits and unclear results; the compound was inactive in the other large screens. Compounds with a hit are over-represented: about 2% of the library has one in this group of screens.

Cc1cccc(C(O)c2cnc(C)n2Cc2ccccc2)c1 (centres undefined)	none (no result: CAL PDZ FP-1, NTR1 agonist, dFosB activator, CAL PDZ FP-2)
COc1ccc(CNC(=O)C(c2ccco2)N(C(=O)CNS(=O)(=O)c2ccccc2)c2ccccc2C)cc1 (centres undefined)	CAL PDZ FP-2 91.8
COc1cc2nc(Nc3ccc(C)c(Cl)c3)nc(N)c2cc1OC	dFosB activator 59.5
CN(C)c1ccc(C(=S)N2CCN(c3ccccc3)CC2)cc1	CAL PDZ FP-2 50.5 (no result: CAL PDZ FP-1)
CCN1/C(=C\C=C(C(C)=O)C(C)=O)Sc2ccccc21	none
Nn1c(SCC(=O)Nc2ccccc2Oc2ccccc2)nnc1C1CC1	none
CCC1Nc2ncnc(N3CCN(c4ccccc4)CC3)c2N(Cc2ccc(Br)cc2)C1=O (centres undefined)	none
CCCCCCC(=O)Nc1ccc(Br)cn1	CAL PDZ FP-2 63
CCOC(=O)c1ccc(Nc2nc(N)c3cc(OC)c(OC)cc3n2)cc1	dFosB activator 37.3
CCCc1nnc(NC(=O)CCN2C(=O)c3ccccc3C2=O)s1	dFosB activator 19
O=C(COC(=O)/C=C/c1ccccc1[N+](=O)[O-])NC(=O)NC1CCCC1	none
O=C(Nc1nnc(S(=O)(=O)N2CCN(c3ccc(F)cc3)CC2)s1)c1ccccc1	none
Cc1cccc(NC(=S)N2CCN(C(=O)C3CCCO3)CC2)c1 (centres undefined)	CAL PDZ FP-2 67
COc1ccc(C)c2sc(=NC(=O)c3cccc(N4C(=O)CCC4=O)c3)n(C)c12	none
CC(=O)C1CCCN(C(=O)c2ccc3oc(CCc4ccccc4)nc3c2)C1 (centres undefined)	CAL PDZ FP-2 47
CCOC(=O)C(Cc1ccc(NC(C)=O)cc1)N1C(=O)c2ccccc2C1=O (centres undefined)	none
COC(=O)c1ccc2cn[nH]c2c1	none (no result: CAL PDZ FP-1, NTR1 agonist, dFosB activator, CAL PDZ FP-2)
O=C(N/N=C/c1cc([N+](=O)[O-])ccc1O)c1cccc(NC(=O)c2cccc(Cl)c2)c1	dFosB activator 57
O=C(CC1C[C@H](C(=O)N2CCCCC2)[C@@]2(CCc3ccccc3)c3[nH]c4ccccc4c3CCN2C1=O)NCCc1ccccn1 (some centres undefined)	none (no result: NTR1 agonist)
Cc1ccc(Cl)cc1N1CCN(S(=O)(=O)c2ccc(-c3ccc(=O)[nH]n3)o2)CC1	none
Cc1cc(C)n(-c2ccc(C(=O)OCC(=O)NCc3ccco3)cc2)n1	CAL PDZ FP-2 40 (no result: CAL PDZ FP-1)
O=C(Nc1ccc2c(c1)CCC2)c1ncoc1-c1ccccc1F	CAL PDZ FP-2 68.7
CN(C(=O)COC(=O)c1ccc(Cl)cc1N)C1CCCCC1	CAL PDZ FP-2 33.8
CC(C)c1nc(SCC(=O)Nc2c[nH]c(=O)[nH]c2=O)c2cnn(-c3ccccc3)c2n1	dFosB activator 153 (no result: CAL PDZ FP-2)
CCC1CN(C(=O)N2CCC(C(=O)Nc3ccccc3OC)CC2)c2ccccc2O1 (centres undefined)	none
CC(C)n1ncc2c(C(=O)NCC(=O)Nc3ccccc3Br)cc(C3CC3)nc21	CAL PDZ FP-2 46.5
CCNC(=S)N(CCc1ccc(OC)c(OC)c1)Cc1cc2cc(OC)ccc2[nH]c1=O	CAL PDZ FP-2 57
Cc1cccc(C(=O)Nc2ccc(C(=O)/C=C/c3ccncc3)cc2)c1	CAL PDZ FP-1 43.0
CCOC(=O)c1cc([N+](=O)[O-])sc1N	CAL PDZ FP-2 62
CC(C)(C)c1cc(C(=O)NNc2cccc(Cl)c2)n(Cc2ccccc2)n1	CAL PDZ FP-2 66
Cc1ccc(S(=O)(=O)N2CCOCC2)cc1-c1n[nH]c(=S)n1-c1ccccc1	none
CCOC(=O)CN1C(=O)C2(OCCCO2)c2cc(Br)ccc21	none (no result: CAL PDZ FP-2)
Cc1ccc(NC(=O)c2ccc(S(=O)(=O)NCc3ccco3)cc2)nc1	none
Cc1c(C(=O)N2CCCCCC2)nnn1-c1nonc1N	CAL PDZ FP-2 49
CC(C)NC(=O)NC(=O)COC(=O)c1ccccc1Oc1ccccc1	CAL PDZ FP-2 76.0 (no result: CAL PDZ FP-1)
CN(C)CCOC(=O)c1sc2ccccc2c1Cl	CAL PDZ FP-2 83.7
COc1cc2nc(SCc3ccc(Cl)cc3Cl)n(Cc3cccs3)c(=N)c2cc1OC	none
O=C(Nc1ccc(F)cc1)c1cc(-c2ccccc2)no1	CAL PDZ FP-2 109
COc1ccc2nc(-c3ccc(Cl)cc3)cc(C(=O)O)c2c1	none
CC(C)NC(=O)NC(=O)COC(=O)c1ccccc1O	none
Cc1ccc(C)c(N2CCN(S(=O)(=O)c3ccc(-c4ccc(=O)[nH]n4)o3)CC2)c1	CAL PDZ FP-2 44
O=C(COc1cc(F)ccc1[N+](=O)[O-])NCC1CCCO1 (centres undefined)	none
C=CCOc1ccccc1C(=O)/C=C1/C(=O)Nc2ccccc21	NTR1 agonist 50, CAL PDZ FP-2 70 (no result: CAL PDZ FP-1)
Cn1c(SCC(N)=O)nnc1-c1ccc(S(=O)(=O)N2CCCC2)cc1	CAL PDZ FP-2 41.8
Nc1cc(=O)[nH]c(=O)n1CCCc1ccccc1	CAL PDZ FP-2 39 (no result: NTR1 agonist)
CN(C)/C=C1\C(=O)N(c2ccc(Cl)c(Cl)c2)CS1(=O)=O	none
CCNC(=S)N(CCN(C)C)Cc1cc2cc3c(cc2[nH]c1=O)OCO3	CAL PDZ FP-2 84 (no result: CAL PDZ FP-1)
O=C(CCN1C(=O)c2ccccc2C1=O)c1ccccc1	none (no result: CAL PDZ FP-1, NTR1 agonist, dFosB activator, CAL PDZ FP-2)
CC(C)[C@H](NC(=O)OC(C)(C)C)C(=O)N/N=C/c1ccc2nccnc2c1	CAL PDZ FP-2 70
CC1CCCN(C(=O)Cn2cnc3c2c(=O)n(C)c(=O)n3C)C1 (centres undefined)	CAL PDZ FP-2 35.9 (no result: CAL PDZ FP-1)
CCCCn1c(SCC(=O)N(C)C2CCS(=O)(=O)C2)nc2cc(S(N)(=O)=O)ccc21 (centres undefined)	CAL PDZ FP-2 53
Cc1nc(NC(=O)C2CC2)sc1C(=O)Nc1ccccc1Cl	none
Cc1nnc(NC(=O)C2CCCN2C(=O)Nc2ccccc2)s1 (centres undefined)	none
O=c1cc(-c2ccc(O)c(-c3c(O)cc(O)c4c(=O)cc(-c5ccc(O)cc5)oc34)c2)oc2cc(O)cc(O)c12	dFosB activator 18
Cc1ccc(CN(C)C(=O)C2CCC(=O)N(C3CCCCCC3)C2)cc1 (centres undefined)	CAL PDZ FP-2 39
CCOc1ccccc1NC(=O)c1oc2ccccc2c1NC(=O)C1CC1	none
O=C1C(C2=NC(c3ccccn3)C3C(=O)N(c4ccccc4)C(=O)C23)=C(O)c2ccccc21 (centres undefined)	dFosB activator 26.5 (no result: CAL PDZ FP-2)
COc1cc(/C=C2\SC(=S)N(C(Cc3ccccc3)C(=O)O)C2=O)ccc1O (centres undefined)	dFosB activator 18
CC(=O)c1sc(NC(=O)CCCc2nc3ccccc3c(=O)[nH]2)nc1-c1ccccc1	CAL PDZ FP-2 52.1
